Reference: publication PMC3018740 (Fitoterapia, 2010)
“Also recorded” adds a separate entry of the source.

Key:
Human recombinant COX-2 [1] = target: T1, Human recombinant COX-2 (Homo sapiens, UniProt P35354); assay: Pulsed ultrafiltration LC-MS-MS screening for COX-2 ligands; type: binding; conditions: for Relative binding to COX-2: bound/free ratio = (pulsed ultrafiltration peak area)/(peak area washing buffer); for Specific binding to COX-2 (in words): pulsed ultrafiltration LC-MS-MS
T1 sequence (P35354 18-604): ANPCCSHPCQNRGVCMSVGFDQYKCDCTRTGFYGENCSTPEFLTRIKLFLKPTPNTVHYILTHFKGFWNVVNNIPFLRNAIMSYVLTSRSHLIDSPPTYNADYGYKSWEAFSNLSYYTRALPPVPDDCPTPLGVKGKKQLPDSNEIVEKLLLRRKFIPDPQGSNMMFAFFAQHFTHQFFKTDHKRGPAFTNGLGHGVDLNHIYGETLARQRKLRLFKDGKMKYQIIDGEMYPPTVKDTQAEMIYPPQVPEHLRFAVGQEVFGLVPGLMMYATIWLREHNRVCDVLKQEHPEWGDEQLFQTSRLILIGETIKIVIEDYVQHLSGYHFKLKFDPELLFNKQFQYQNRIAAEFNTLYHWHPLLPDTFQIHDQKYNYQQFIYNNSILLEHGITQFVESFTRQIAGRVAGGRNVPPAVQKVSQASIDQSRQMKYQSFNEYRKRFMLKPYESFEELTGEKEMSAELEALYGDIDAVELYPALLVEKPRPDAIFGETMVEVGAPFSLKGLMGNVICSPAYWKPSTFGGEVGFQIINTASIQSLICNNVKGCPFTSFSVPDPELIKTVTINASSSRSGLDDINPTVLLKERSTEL

COX-2 = conditions: read-out: Previously reported IC50 for inhibition of COX-2; cell-based assay; cited from earlier work
Human recombinant COX-2 [2] = target: T1, Human recombinant COX-2; assay: COX-2 inhibition assay; type: biochemical; conditions: read-out: IC50 COX-2; purified compounds
ovine COX-1 = target: T2, ovine COX-1 (Ovis aries, UniProt P05979); assay: COX-1 inhibition assay; type: biochemical; conditions: for IC50: read-out: IC50 COX-1, purified compounds
T2 sequence (P05979 25-600): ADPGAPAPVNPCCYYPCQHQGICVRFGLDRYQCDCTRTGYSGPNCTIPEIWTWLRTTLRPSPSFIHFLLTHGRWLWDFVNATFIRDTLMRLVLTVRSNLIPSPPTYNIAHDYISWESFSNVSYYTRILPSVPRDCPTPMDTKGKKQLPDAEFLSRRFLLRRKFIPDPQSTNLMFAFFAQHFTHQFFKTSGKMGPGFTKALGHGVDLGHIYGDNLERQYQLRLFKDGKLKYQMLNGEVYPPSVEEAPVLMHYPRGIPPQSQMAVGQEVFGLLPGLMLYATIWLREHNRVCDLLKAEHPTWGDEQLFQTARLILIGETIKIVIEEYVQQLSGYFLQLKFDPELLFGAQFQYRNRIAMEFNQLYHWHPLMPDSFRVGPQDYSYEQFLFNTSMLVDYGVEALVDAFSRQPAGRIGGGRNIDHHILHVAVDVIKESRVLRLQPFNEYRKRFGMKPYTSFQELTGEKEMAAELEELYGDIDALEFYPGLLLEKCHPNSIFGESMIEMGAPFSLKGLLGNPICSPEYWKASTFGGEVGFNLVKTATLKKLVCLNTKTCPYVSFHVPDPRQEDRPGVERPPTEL
In short: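 PGE2 produced by COX-1 with test compound present was quantified by LC-MS-MS. Percent inhibition was calculated against PGE2 from the negative-control incubation. Each compound was tested at 12 concentrations, three times each. IC50 was obtained by fitting the inhibition curve.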

Relative binding to COX-2 (Human recombinant COX-2 [1])	IC50 (Human recombinant COX-2 [2])	IC50 (ovine COX-1)	Compound	Specific binding to COX-2 (in words) (Human recombinant COX-2 [1])	IC50 (COX-2)	Inhibition of COX-1 (in words) (ovine COX-1)
0			6-dehydro-6-gingerol			
0			CCCCC/C=C/[C@H](O)CC(=O)CCc1ccc(O)c(OC)c1 [6-dehydro-8-gingerol]			
0.15 ± 0.01			CCCCCCC/C=C/[C@H](O)CC(=O)CCc1ccc(O)c(OC)c1 [6-dehydro-10-gingerol]	bound to the enzyme active site		
0			CCCCC[C@H](O)C[C@H](O)CCc1ccc(O)c(OC)c1 [6-gingerdiol]			
0.23 ± 0.02			CCCCCC(=O)CC(=O)CCc1ccc(O)c(OC)c1 [6-gingerdione]	bound to the enzyme active site		
0			CCCCC[C@H](O)CC(=O)CCc1ccc(O)c(OC)c1 [6-gingerol]	not 6-gingerol or 8-gingerol bound to COX-2	> 50 µM	
			CCCCCCCC(=O)CCc1ccc(O)c(OC)c1 [6-paradol]	bound to the enzyme active site; also recorded: bound to COX-2		
0			CCCCC/C=C/C(=O)CCc1ccc(O)c(OC)c1 [6-shogaol]	COX-2 ligands but not 6-shogaol or 12-shogaol	2.1 µM	
0			CCCCCCCC(O)CC(O)CCc1ccc(O)c(OC)c1 (stereo not shown) [8-gingerdiol]			
0.20 ± 0.03			CCCCCCCC(=O)CC(=O)CCc1ccc(O)c(OC)c1 [8-gingerdione]	bound to the enzyme active site		
0			CCCCCCC[C@H](O)CC(=O)CCc1ccc(O)c(OC)c1 [8-gingerol]	not 6-gingerol or 8-gingerol bound to COX-2	10 µM	
0.70 ± 0.02			CCCCCCCCCC(=O)CCc1ccc(O)c(OC)c1 [8-paradol]	bound to the enzyme active site; also recorded: bound to COX-2		
0.27 ± 0.02	17.5 ± 2.2 µM	> 50 µM	CCCCCCC/C=C/C(=O)CCc1ccc(O)c(OC)c1 [8-shogaol]	bound to the enzyme active site; also recorded: COX-2 ligands	7.2 µM	No inhibition of COX-1 was detected; also recorded: did not inhibit COX-1
0.24 ± 0.05			CCCCCCCCCC(=O)CC(=O)CCc1ccc(O)c(OC)c1 [10-gingerdione]	bound to the enzyme active site		
0.17 ± 0.03	32 ± 1.5 µM	> 50 µM	CCCCCCCCC[C@H](O)CC(=O)CCc1ccc(O)c(OC)c1 [10-gingerol]	bound to the enzyme active site; also recorded: bound to COX-2		No inhibition of COX-1 was detected; also recorded: did not inhibit COX-1
0			CCCCCCCCCCCC(=O)CCc1ccc(O)c(OC)c1 [10-paradol]	not 10-paradol bound to COX-2		
0.35 ± 0.03	7.5 ± 0.6 µM	> 50 µM	CCCCCCCCC/C=C/C(=O)CCc1ccc(O)c(OC)c1 [10-shogaol]	bound to the enzyme active site; also recorded: COX-2 ligands		No inhibition of COX-1 was detected; also recorded: did not inhibit COX-1
0.23 ± 0.01			CCCCCCCCCCC[C@H](O)CC(=O)CCc1ccc(O)c(OC)c1 [12-gingerol]	bound to the enzyme active site; also recorded: bound to COX-2		
0			CCCCCCCCCCC/C=C/C(=O)CCc1ccc(O)c(OC)c1 [12-shogaol]	COX-2 ligands but not 6-shogaol or 12-shogaol		
